Reference: ChEMBL document CHEMBL3856275, “Discovery of Second Generation Reversible Covalent DPP1 Inhibitors Leading to an Oxazepane Amidoacetonitrile Based Clinical Candidate (AZD7986)” (J Med Chem, 2016)
≈ marks a conversion by molar mass, not a printed value.

Experiments:
[1] = Intrinsic clearance in human liver microsomes at 1 uM after 5 to 40 mins by LC-MS/MS method; format: ADME; settings: read-out: CLH
[2] = Apparent permeability across apical to basolateral side in human Caco2 cells at 10 uM after 1 hr by LC-MS method; settings: Caco-2
[3] = Protein binding in dog plasma at 10 uM after 6 hrs by LC-MS/MS method; format: ADME, cell-free, Canis lupus familiaris; settings: read-out: PPB (converted)
[4] = Clearance in Han Wistar rat at 1 mg/kg, iv and 3 mg/kg, po; format: ADME, organism-based; settings: in vivo
Method in brief: (§1)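 Han Wistar rat PK with 1 mg/kg iv and 3 mg/kg po doses, both in pH3 buffer. Clearance is given in ml/min/kg, Vss in L/kg and t1/2 in h.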

[5] = Volume of distribution at steady state in Han Wistar rat at 1 mg/kg, iv and 3 mg/kg, po; format: ADME, organism-based; settings: in vivo, read-out: Vdss; method in brief: as §1
[6] = Clearance in Beagle dog at 1 mg/kg, iv and 2 mg/kg, po; format: ADME, organism-based, Canis lupus familiaris; settings: in vivo
Dipeptidyl peptidase 1 [7] = target: T1, Dipeptidyl peptidase 1 (Mus musculus, UniProt P97821); assay: Inhibition of mouse DPP1 using Gly-Arg-AMC as substrate preincubated for 30 mins followed by substrate addition by fluorometric assay
T1 sequence (P97821 whole entry): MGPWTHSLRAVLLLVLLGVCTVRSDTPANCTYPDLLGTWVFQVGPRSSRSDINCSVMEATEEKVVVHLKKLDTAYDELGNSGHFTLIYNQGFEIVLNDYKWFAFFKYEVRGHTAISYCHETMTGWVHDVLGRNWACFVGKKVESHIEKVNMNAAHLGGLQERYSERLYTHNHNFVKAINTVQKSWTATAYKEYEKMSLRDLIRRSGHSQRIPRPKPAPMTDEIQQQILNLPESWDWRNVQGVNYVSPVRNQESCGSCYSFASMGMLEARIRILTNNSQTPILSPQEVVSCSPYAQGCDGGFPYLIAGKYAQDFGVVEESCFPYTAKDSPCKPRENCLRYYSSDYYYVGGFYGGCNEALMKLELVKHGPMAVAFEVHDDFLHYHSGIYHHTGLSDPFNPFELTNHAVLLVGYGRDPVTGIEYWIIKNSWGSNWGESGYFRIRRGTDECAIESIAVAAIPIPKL
Method in brief: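 Recombinant mouse DPP1 enzyme, tested under the same conditions as the human assay. Fluorometric assay in piperazine-based buffer.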

Dipeptidyl peptidase 1 [8] = target: T2, Dipeptidyl peptidase 1 (Rattus norvegicus, UniProt P80067); assay: Inhibition of rat DPP1 using Gly-Arg-AMC as substrate preincubated for 30 mins followed by substrate addition by fluorometric assay
T2 sequence (P80067 whole entry): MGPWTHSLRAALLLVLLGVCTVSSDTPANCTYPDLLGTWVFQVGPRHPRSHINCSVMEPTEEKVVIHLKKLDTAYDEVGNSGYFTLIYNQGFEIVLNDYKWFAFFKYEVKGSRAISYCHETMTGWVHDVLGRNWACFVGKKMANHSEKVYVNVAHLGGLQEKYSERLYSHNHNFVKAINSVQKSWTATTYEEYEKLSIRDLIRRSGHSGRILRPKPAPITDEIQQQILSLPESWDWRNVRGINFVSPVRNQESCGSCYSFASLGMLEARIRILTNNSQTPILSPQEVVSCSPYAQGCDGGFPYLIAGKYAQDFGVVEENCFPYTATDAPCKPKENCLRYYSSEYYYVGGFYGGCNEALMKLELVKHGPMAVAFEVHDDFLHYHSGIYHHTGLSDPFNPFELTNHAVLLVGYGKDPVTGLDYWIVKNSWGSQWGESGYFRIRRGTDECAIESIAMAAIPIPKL

Dipeptidyl peptidase 1 [9] = target: Dipeptidyl peptidase 1 (Canis lupus familiaris, UniProt O97578); assay: Inhibition of dog DPP1 using Gly-Arg-AMC as substrate preincubated for 30 mins followed by substrate addition by fluorometric assay
Method in brief: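 Recombinant dog DPP1 enzyme, run under the same conditions as the human isolated-enzyme assay in a piperazine-based buffer. Compound and enzyme pre-incubated 30 min at rt. Fluorescent dipeptide substrate Gly-Arg-AMC then added and fluorescence read. pIC50 obtained by curve fitting.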

Procathepsin L = Procathepsin L (Homo sapiens, UniProt P07711); assay: Inhibition of human recombinant cathepsin L
Cathepsin B = Cathepsin B (Homo sapiens, UniProt P07858); assay: Inhibition of human recombinant cathepsin B
Cathepsin K = target: T3, Cathepsin K (Homo sapiens, UniProt P43235); assay: Inhibition of human recombinant cathepsin K
T3 sequence (P43235 whole entry): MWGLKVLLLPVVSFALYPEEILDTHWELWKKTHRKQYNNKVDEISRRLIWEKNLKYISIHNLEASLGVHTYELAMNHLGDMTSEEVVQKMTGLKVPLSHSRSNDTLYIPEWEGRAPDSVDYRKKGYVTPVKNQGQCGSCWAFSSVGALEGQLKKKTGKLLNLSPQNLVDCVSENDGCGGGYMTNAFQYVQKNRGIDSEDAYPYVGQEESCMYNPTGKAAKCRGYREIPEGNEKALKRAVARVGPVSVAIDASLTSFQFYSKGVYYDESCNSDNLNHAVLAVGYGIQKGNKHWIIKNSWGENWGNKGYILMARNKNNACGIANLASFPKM

[10] = Clearance in Sprague-Dawley rat at 1 mg/kg, iv or 3 mg/kg, po; format: ADME, organism-based; settings: in vivo
[11] = Oral bioavailability in Sprague-Dawley rat at 3 mg/kg; format: ADME, organism-based; settings: in vivo
Dipeptidyl peptidase 1 [12] = target: Dipeptidyl peptidase 1 (Homo sapiens, UniProt P53634)
physchem = settings: phosphate buffered saline, pH 7.4

Procathepsin L, sequence (P07711 whole entry): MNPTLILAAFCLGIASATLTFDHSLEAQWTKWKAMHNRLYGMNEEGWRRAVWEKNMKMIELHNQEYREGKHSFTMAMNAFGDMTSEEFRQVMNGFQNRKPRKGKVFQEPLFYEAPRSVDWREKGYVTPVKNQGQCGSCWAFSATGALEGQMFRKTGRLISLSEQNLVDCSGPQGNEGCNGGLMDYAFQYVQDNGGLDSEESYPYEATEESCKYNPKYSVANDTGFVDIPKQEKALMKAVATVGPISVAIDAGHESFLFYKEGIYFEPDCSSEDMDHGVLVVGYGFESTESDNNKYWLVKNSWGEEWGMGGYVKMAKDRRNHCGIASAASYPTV
Dipeptidyl peptidase 1 (Canis lupus familiaris, UniProt O97578), sequence (O97578 1-109 limits assumed): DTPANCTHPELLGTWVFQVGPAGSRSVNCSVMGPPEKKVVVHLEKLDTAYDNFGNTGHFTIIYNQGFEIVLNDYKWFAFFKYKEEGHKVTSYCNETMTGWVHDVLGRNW
Dipeptidyl peptidase 1 (Canis lupus familiaris, UniProt O97578), sequence (O97578 200-366 limits assumed): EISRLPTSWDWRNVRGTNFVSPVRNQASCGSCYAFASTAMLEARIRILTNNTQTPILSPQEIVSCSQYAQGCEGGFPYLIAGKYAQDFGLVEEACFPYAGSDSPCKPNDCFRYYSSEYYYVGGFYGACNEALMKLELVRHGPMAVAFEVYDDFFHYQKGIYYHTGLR
Dipeptidyl peptidase 1 (Canis lupus familiaris, UniProt O97578), sequence (O97578 367-435 limits assumed): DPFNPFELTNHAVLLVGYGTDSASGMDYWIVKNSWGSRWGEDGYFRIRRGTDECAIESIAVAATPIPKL
Dipeptidyl peptidase 1 (Homo sapiens, UniProt P53634), sequence (P53634 25-134 limits assumed): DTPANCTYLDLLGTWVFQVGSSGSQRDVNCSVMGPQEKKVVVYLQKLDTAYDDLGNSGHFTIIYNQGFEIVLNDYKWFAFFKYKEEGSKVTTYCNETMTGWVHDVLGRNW
Dipeptidyl peptidase 1 (Homo sapiens, UniProt P53634), sequence (P53634 231-394 limits assumed): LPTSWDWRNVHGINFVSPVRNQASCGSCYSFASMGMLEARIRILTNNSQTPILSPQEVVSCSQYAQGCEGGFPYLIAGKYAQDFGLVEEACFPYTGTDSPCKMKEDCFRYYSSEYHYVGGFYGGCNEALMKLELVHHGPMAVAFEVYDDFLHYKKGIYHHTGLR
Dipeptidyl peptidase 1 (Homo sapiens, UniProt P53634), sequence (P53634 395-463 limits assumed): as the sequence (O97578 367-435 limits assumed) above, with S37T, R38G, D42N counted along it

microsomal CLint at 1 µM [1]: < 14 µL/min/mg
Papp A→B at 1 h, 10 µM [2]: 92 nm/s
fraction unbound at 6 h, 10 µM [3]: 0.3
clearance [4]: 0.42 L/h/kg
Vd [5]: 2.5 L/kg
clearance [6]: 0.48 L/h/kg
IC50 (Dipeptidyl peptidase 1 [7]): 0.0251 µM
IC50 (Dipeptidyl peptidase 1 [8]): 0.02 µM
IC50 (Dipeptidyl peptidase 1 [9]): 0.0158 µM
IC50 (Procathepsin L): > 20 µM
IC50 (Cathepsin B): > 20 µM
IC50 (Cathepsin K): > 20 µM
clearance [10]: 0.06 L/h/kg
bioavailability [11]: 30%
T1/2 (Dipeptidyl peptidase 1 [12]): 3 min
solubility kinetic at 2 h (physchem): 180 µM (≈ 75.7 µg/mL)
Compound: Cn1c(=O)oc2ccc(-c3ccc(C[C@@H](C#N)NC(=O)[C@@H]4CNCCCO4)cc3)cc21 [BRENSOCATIB]
